Measured values from ChEMBL document CHEMBL1125724, “Potential anti-AIDS agents. Synthesis and antiviral activity of naphthalenesulfonic acid derivatives against HIV-1 and HIV-2” (1991).
≈ marks a conversion by molar mass, not a printed value.

Tests used:
MT4 [1] = experiment: Compound was evaluated for inhibitory effect against MT-4 cells of HIV-2 at a concentration of 4(4) ug/mL (uM).; format: functional, Homo sapiens
Procedure, shortened: (§1)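 HIV-2 (ROD strain) infected MT-4 cells at multiplicity of infection 0.02, incubated with a range of compound concentrations for 4 days. Viable cells counted by MTT method. Per-concentration inhibition of virus-induced cytopathogenicity; values are means of two separate experiments.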

MT4 [2] = experiment: Compound was evaluated for inhibitory effect against MT-4 cells of HIV-1 at a concentration of 20(20.2) ug/mL (uM).; format: functional, Homo sapiens
Procedure, shortened: (§2)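 HIV-1 (HTLV-III_B) infected MT-4 cells at multiplicity of infection 0.02, incubated with a range of compound concentrations for 4 days. Viable cells counted by MTT method. Per-concentration inhibition of virus-induced cytopathogenicity; values are means of two separate experiments.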

MT4 [3] = experiment: Compound was evaluated for inhibitory effect against MT-4 cells of HIV-1 at a concentration of 4(4) ug/mL (uM).; format: functional, Homo sapiens; procedure, shortened: as §2
MT4 [4] = experiment: Compound was evaluated for inhibitory effect against MT-4 cells of HIV-2 at a concentration of 0.8(0.8) ug/mL (uM).; format: functional, Homo sapiens; procedure, shortened: as §1
MT4 [5] = experiment: Compound was evaluated for inhibitory effect against MT-4 cells of HIV-2 at a concentration of 20(20.2) ug/mL (uM).; format: functional, Homo sapiens; procedure, shortened: as §1
MT4 [6] = experiment: Compound tested for its inhibition of HIV-1 induced cytopathogenicity in MT-4 cells.; format: functional; conditions: Homo sapiens, read-out: ED50 (the source's name)
Procedure, shortened: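 MT-4 cells infected with HIV-1 (HTLV-III_B) at MOI 0.02 and incubated 4 days with a range of compound concentrations. Viable cells were counted by MTT. ED50 is the 50% antiviral dose from inhibition of virus-induced cytopathogenicity, given as the mean of two separate experiments.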

MT4 [7] = experiment: Compound tested for its inhibition of HIV-2 induced cytopathogenicity in MT-4 cells.; format: functional; conditions: Homo sapiens, read-out: ED50 (the source's name)
Procedure, shortened: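 MT-4 cells infected with HIV-2 (ROD) at MOI 0.02 and incubated 4 days with a range of compound concentrations. Viable cells were counted by MTT. ED50 is the dose giving 50% inhibition of virus-induced cytopathogenicity, given as the mean of two separate experiments.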

MT4 [8] = experiment: Compound was evaluated for inhibitory effect against MT-4 cells of HIV-1 at a concentration of 0.8(0.8) ug/mL (uM).; format: functional, Homo sapiens; procedure, shortened: as §2
MT4 [9] = experiment: Compound was evaluated for inhibitory effect against MT-4 cells of HIV-1 at a concentration of 100(101) ug/mL (uM).; format: functional, Homo sapiens; procedure, shortened: as §2
MT4 [10] = experiment: Cell viability at a concentration of 20(20.2) ug/mL (uM).; format: functional, Homo sapiens
MT4 [11] = experiment: Compound tested for its ability to reduce viability of mock-infected MT-4 cells.; format: functional; conditions: Homo sapiens, read-out: CD50 (the source's name)
Procedure, shortened: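 Mock-infected MT-4 cells were incubated 4 days with a range of compound concentrations, and viability was read by MTT. CD50 is the 50% cytotoxic dose from reduced viability, given as the mean of two separate experiments.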

MT4 [12] = experiment: Cell viability at a concentration of 0.8(0.8) ug/mL (uM).; format: functional, Homo sapiens
MT4 [13] = experiment: Cell viability at a concentration of 100(1.1) ug/mL (uM).; format: functional, Homo sapiens
MT4 [14] = experiment: Cell viability at a concentration of 4(4) ug/mL (uM).; format: functional, Homo sapiens
[15] = biological target: Human immunodeficiency virus type 1 reverse transcriptase (Human immunodeficiency virus 1) (UniProt Q72547); experiment: Compound tested for % inhibition of cell-free HIV-1 Reverse Transcriptase at a concentration of 4 uM
Procedure, shortened: (§3)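 HIV-1 RT came from disrupted, partially purified, concentrated virions. Reaction ran 30 min at 37 °C in 50 mM Tris-HCl pH 8.4 with 2 mM DTT, 100 mM KCl, 10 mM MgCl2, 0.1% Triton X-100, [methyl-3H]dTTP (1 µCi, 30 Ci/mmol), poly(rA)·oligo(dT) template and compound. It was stopped with 5% TCA, and precipitate was filter-collected and scintillation-counted. Variation was at most 10%.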

[16] = biological target: Human immunodeficiency virus type 1 reverse transcriptase (Human immunodeficiency virus 1) (UniProt Q72547); experiment: Compound tested for % inhibition of cell-free HIV-1 Reverse Transcriptase at a concentration of 505 uM; procedure, shortened: as §3
[17] = biological target: Human immunodeficiency virus type 1 protease (Human immunodeficiency virus 1) (UniProt Q72874); experiment: Compound tested for % inhibition of giant cell formation at a concentration of 101 uM
Procedure, shortened: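 MOLT-4 cells were co-cultured 24 h with an equal number of HUT-78/HTLV-III_B cells in the presence of compound. Giant (syncytial) cells were counted microscopically and inhibition of giant cell formation was scored.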

[18] = biological target: Human immunodeficiency virus type 1 reverse transcriptase (Human immunodeficiency virus 1) (UniProt Q72547); experiment: Inhibitory dose at a concentration 505 uM cell-free HIV-1 Reverse Transcriptase
Procedure, shortened: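 HIV-1 RT from disrupted, partially purified and concentrated virions. 37 °C for 30 min in 50 mM Tris-HCl pH 8.4, 2 mM DTT, 100 mM KCl, 10 mM MgCl₂, 0.1% Triton X-100, 1 µCi [methyl-³H]dTTP, 0.01 unit poly(rA)·oligo(dT). Stopped with 5% TCA; precipitate collected on glass-fiber filters and counted by scintillation. Means of two experiments; variation ≤10%.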

[19] = biological target: Human immunodeficiency virus type 1 reverse transcriptase (Human immunodeficiency virus 1) (UniProt Q72547); experiment: Compound tested for % inhibition of cell-free HIV-1 Reverse Transcriptase at a concentration of 20.2 uM.; procedure, shortened: as §3
MT4 [20] = experiment: Compound was evaluated for inhibitory effect against MT-4 cells of HIV-2 at a concentration of 100(101) ug/mL (uM).; format: functional, Homo sapiens; procedure, shortened: as §1
MT4 [21] = experiment: Compound was evaluated for inhibitory effect against MT-4 cells of HIV-2 at a concentration of 4(6.7) ug/mL (uM).; format: functional, Homo sapiens; procedure, shortened: as §1
MT4 [22] = experiment: Compound was evaluated for inhibitory effect against MT-4 cells of HIV-1 at a concentration of 20(33.4) ug/mL (uM).; format: functional, Homo sapiens; procedure, shortened: as §2
MT4 [23] = experiment: Compound was evaluated for inhibitory effect against MT-4 cells of HIV-1 at a concentration of 4(6.7) ug/mL (uM).; format: functional, Homo sapiens; procedure, shortened: as §2
MT4 [24] = experiment: Compound was evaluated for inhibitory effect against MT-4 cells of HIV-2 at a concentration of 0.8(1.3) ug/mL (uM).; format: functional, Homo sapiens; procedure, shortened: as §1
MT4 [25] = experiment: Compound was evaluated for inhibitory effect against MT-4 cells of HIV-2 at a concentration of 100(167) ug/mL (uM).; format: functional, Homo sapiens; procedure, shortened: as §1
MT4 [26] = experiment: Compound was evaluated for inhibitory effect against MT-4 cells of HIV-1 at a concentration of 0.8(1.3) ug/mL (uM).; format: functional, Homo sapiens; procedure, shortened: as §2
MT4 [27] = experiment: Compound was evaluated for inhibitory effect against MT-4 cells of HIV-1 at a concentration of 100(167) ug/mL (uM).; format: functional, Homo sapiens; procedure, shortened: as §2
MT4 [28] = experiment: Compound was evaluated for inhibitory effect against MT-4 cells of HIV-2 at a concentration of 20(33.4) ug/mL (uM).; format: functional, Homo sapiens; procedure, shortened: as §1
MT4 [29] = experiment: Cell viability at a concentration of 0.8(1.3) ug/mL (uM).; format: functional, Homo sapiens
MT4 [30] = experiment: Cell viability at a concentration of 100(167) ug/mL (uM).; format: functional, Homo sapiens
MT4 [31] = experiment: Cell viability at a concentration of 20(33.4) ug/mL (uM).; format: functional, Homo sapiens
MT4 [32] = experiment: Cell viability at a concentration of 4(6.7) ug/mL (uM).; format: functional, Homo sapiens
[33] = biological target: Human immunodeficiency virus type 1 reverse transcriptase (Human immunodeficiency virus 1) (UniProt Q72547); conditions: 6.7 uM
[34] = biological target: Human immunodeficiency virus type 1 reverse transcriptase (Human immunodeficiency virus 1) (UniProt Q72547)
[35] = biological target: Human immunodeficiency virus type 1 reverse transcriptase (Human immunodeficiency virus 1) (UniProt Q72547); conditions: 33.4 uM

Q: O=S(=O)([O-])c1cc(NS(=O)(=O)c2ccc(-c3ccc(S(=O)(=O)Nc4cc(S(=O)(=O)[O-])c5cccc(S(=O)(=O)[O-])c5c4)cc3)cc2)cc2c(S(=O)(=O)[O-])cccc12.[Na+].[Na+].[Na+].[Na+] was tested. Which Inhibition (MT4 [1]) did it give?
A: Its Inhibition is 1%.

Q: What about the Inhibition (MT4 [2]) of the same compound?
A: The Inhibition was 8%.

Q: What about the Inhibition (MT4 [3]) of the same compound?
A: The Inhibition was 1%.

Q: What about the Inhibition (MT4 [4]) of the same compound?
A: Its Inhibition is 0%.

Q: And the Inhibition (MT4 [5])?
A: Its Inhibition is 9%.

Q: And the EC50 (MT4 [6])?
A: Its EC50 is 42 µg/mL.

Q: What about the EC50 (MT4 [7]) of the same compound?
A: Its EC50 is 43 µg/mL.

Q: What about the Inhibition (MT4 [8]) of the same compound?
A: Its Inhibition is 0%.

Q: And the Inhibition (MT4 [9])?
A: Its Inhibition is 100%.

Q: What about the Cell viability (MT4 [10]) of the same compound?
A: Its Cell viability is 0.

Q: And the CC50 (MT4 [11])?
A: The CC50 was > 100 µg/mL.

Q: What about the Cell viability (MT4 [12]) of the same compound?
A: The Cell viability was 1.

Q: And the Cell viability (MT4 [13])?
A: The Cell viability was 0.

Q: And the Cell viability (MT4 [14])?
A: The Cell viability was 0.

Q: And the inhibition [15]?
A: The inhibition was 0%.

Q: What about the inhibition [16] of the same compound?
A: The inhibition was 100%.

Q: What about the inhibition [17] of the same compound?
A: The inhibition was 100%.

Q: What about the ID50 [18] of the same compound?
A: The ID50 was 370 µg/mL.

Q: And the inhibition [19]?
A: Its inhibition is 0%.

Q: What about the Inhibition (MT4 [20]) of the same compound?
A: Its Inhibition is 94%.

Q: For CCCCCCCCCCCCCCCC(=O)Nc1cc(S(=O)(=O)O)cc2cc(S(=O)(=O)O)cc(O)c12, which Inhibition (MT4 [21]) is on record?
A: Its Inhibition is 3%.

Q: What about the Inhibition (MT4 [22]) of the same compound?
A: The Inhibition was 7%.

Q: And the Inhibition (MT4 [23])?
A: Its Inhibition is 0%.

Q: What about the Inhibition (MT4 [24]) of the same compound?
A: The Inhibition was 6%.

Q: What about the Inhibition (MT4 [25]) of the same compound?
A: Its Inhibition is 100%.

Q: What about the EC50 (MT4 [6]) of the same compound?
A: The EC50 was 42 µg/mL (≈ 75.3 µM).

Q: And the EC50 (MT4 [7])?
A: Its EC50 is 40 µg/mL (≈ 71.7 µM).

Q: What about the Inhibition (MT4 [26]) of the same compound?
A: The Inhibition was 5%.

Q: What about the Inhibition (MT4 [27]) of the same compound?
A: The Inhibition was 100%.

Q: What about the Inhibition (MT4 [28]) of the same compound?
A: The Inhibition was 12%.

Q: And the CC50 (MT4 [11])?
A: Its CC50 is > 100 µg/mL.

Q: And the Cell viability (MT4 [29])?
A: Its Cell viability is 0.

Q: What about the Cell viability (MT4 [30]) of the same compound?
A: Its Cell viability is 0.

Q: What about the Cell viability (MT4 [31]) of the same compound?
A: Its Cell viability is 1.

Q: And the Cell viability (MT4 [32])?
A: Its Cell viability is 0.

Q: What about the inhibition [33] of the same compound?
A: Its inhibition is 9%.

Q: What about the ID50 [34] of the same compound?
A: The ID50 was 50 µg/mL (≈ 89.6 µM).

Q: And the inhibition [35]?
A: Its inhibition is 4%.
